Active and inactive are the calls of the source. No cut-off for these calls is given here.
Key:
[1] = test system: Staphylococcus aureus; experiment: Antibacterial activity against methicillin-resistant Staphylococcus aureus 83/05 isolates after 18 hrs; format: functional
Procedure, shortened: (§1)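 Agar-dilution MIC on Mueller–Hinton II agar per CLSI guidelines. Aqueous test solutions were added to liquid agar to give two dilution series across 6.25–400 µg/mL. Solidified plates were spot-inoculated with 2 µL aliquots to a final inoculum of 10^4 […]. […] Strains were standard S. aureus strains or hospital patient isolates typed MSSA/MRSA.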

[2] = test system: Enterococcus hirae; experiment: Antibacterial activity against Enterococcus hirae ATCC 10541 at 100 ug/disk […] by disc-diffusion method; format: functional; details: read-out: IZ
[3] = test system: Candida albicans; experiment: Antimicrobial activity against Candida albicans ATCC 10231 at 400 ug/disk after 24 to 48 hrs by disc-diffusion method; format: functional; details: read-out: IZ
Procedure, shortened: (§2)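 Antifungal disc diffusion on YNB agar under CLSI guidelines. Sterile 10 mm filter-paper discs were loaded from aqueous solution with 100 or 400 µg of compound per disc. Plates were read after 24–48 h incubation at 30 °C.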

[4] = test system: Bacillus subtilis; experiment: Antibacterial activity against Bacillus subtilis ATCC 6633 at 400 ug/disk […] by disc-diffusion method; format: functional; details: read-out: IZ
[5] = test system: Staphylococcus aureus; experiment: Antibacterial activity against methicillin-susceptible Staphylococcus aureus 112/06 isolates after 18 hrs; format: functional; procedure, shortened: as §1
[6] = test system: Staphylococcus aureus; experiment: Antibacterial activity against Staphylococcus aureus NCTC 4163 at 100 ug/disk after 24 to 48 hrs by disc-diffusion method; format: functional; details: read-out: IZ
[7] = test system: Staphylococcus aureus; experiment: Antibacterial activity against methicillin-susceptible Staphylococcus aureus 72/05 isolates after 18 hrs; format: functional; procedure, shortened: as §1
[8] = test system: Pseudomonas aeruginosa; experiment: Antibacterial activity against Pseudomonas aeruginosa ATCC 15442 at 400 ug/disk […] by disc-diffusion method; format: functional, organism-based
[9] = test system: Staphylococcus aureus; experiment: Antibacterial activity against methicillin-resistant Staphylococcus aureus 85/06 isolates after 18 hrs; format: functional; procedure, shortened: as §1
[10] = test system: Staphylococcus aureus; experiment: Antibacterial activity against Staphylococcus aureus ATCC 29213 at 400 ug/disk […] by disc-diffusion method; format: functional; details: read-out: IZ
[11] = test system: Staphylococcus aureus; experiment: Antibacterial activity against methicillin-resistant Staphylococcus aureus 80/05 isolates after 18 hrs; format: functional; procedure, shortened: as §1
[12] = test system: Staphylococcus aureus; experiment: Antibacterial activity against methicillin-resistant Staphylococcus aureus 19/04 isolates after 18 hrs; format: functional; procedure, shortened: as §1
[13] = test system: Staphylococcus aureus; experiment: Antibacterial activity against methicillin-susceptible Staphylococcus aureus 28/04 isolates after 18 hrs; format: functional; procedure, shortened: as §1
[14] = test system: Candida albicans; experiment: Antimicrobial activity against Candida albicans ATCC 10231 at 100 ug/disk after 24 to 48 hrs by disc-diffusion method; format: functional, organism-based; procedure, shortened: as §2
[15] = test system: Staphylococcus aureus; experiment: Antibacterial activity against methicillin-resistant Staphylococcus aureus 91/06 isolates after 18 hrs; format: functional; procedure, shortened: as §1
[16] = test system: Pseudomonas aeruginosa; experiment: Antibacterial activity against Pseudomonas aeruginosa NCTC 6749 at 100 ug/disk […] by disc-diffusion method; format: functional, organism-based
[17] = test system: Bordetella bronchiseptica; experiment: Antibacterial activity against Bordetella bronchiseptica ATCC 4617 at 100 ug/disk […] by disc-diffusion method; format: functional; details: read-out: IZ
[18] = test system: Staphylococcus aureus; experiment: Antibacterial activity against methicillin-susceptible Staphylococcus aureus 6/04 isolates after 18 hrs; format: functional; procedure, shortened: as §1
[19] = test system: Staphylococcus aureus; experiment: Antibacterial activity against methicillin-resistant Staphylococcus aureus 5/04 isolates after 18 hrs; format: functional; procedure, shortened: as §1
[20] = test system: Staphylococcus aureus; experiment: Antibacterial activity against methicillin-susceptible Staphylococcus aureus 60/05 isolates after 18 hrs; format: functional; procedure, shortened: as §1
[21] = test system: Staphylococcus aureus; experiment: Antibacterial activity against methicillin-resistant Staphylococcus aureus 93/06 isolates after 18 hrs; format: functional; procedure, shortened: as §1
[22] = test system: Bacillus subtilis; experiment: Antibacterial activity against Bacillus subtilis ATCC 6633 at 100 ug/disk […] by disc-diffusion method; format: functional; details: read-out: IZ
[23] = test system: Escherichia coli; experiment: Antibacterial activity against Escherichia coli ATCC 10538 at 100 ug/disk […] by disc-diffusion method; format: functional, organism-based
[24] = test system: Staphylococcus aureus; experiment: Antibacterial activity against methicillin-resistant Staphylococcus aureus 56/05 isolates after 18 hrs; format: functional; procedure, shortened: as §1
[25] = test system: Staphylococcus aureus; experiment: Antibacterial activity against methicillin-resistant Staphylococcus aureus 84/05 isolates after 18 hrs; format: functional; procedure, shortened: as §1
[26] = test system: Staphylococcus aureus; experiment: Antibacterial activity against methicillin-resistant Staphylococcus aureus 46/05 isolates after 18 hrs; format: functional; procedure, shortened: as §1
[27] = test system: Staphylococcus aureus; experiment: Antibacterial activity against Staphylococcus aureus ATCC 29213 after 18 hrs; format: functional; details: ATCC 29213, 18 h; procedure, shortened: as §1
[28] = test system: Staphylococcus aureus; experiment: Antibacterial activity against Staphylococcus aureus ATCC 25923 at 100 ug/disk after 24 to 48 hrs by disc-diffusion method; format: functional; details: read-out: IZ
[29] = test system: Staphylococcus aureus; experiment: Antibacterial activity against Staphylococcus aureus NCTC 4163 at 400 ug/disk after 24 to 48 hrs by disc-diffusion method; format: functional; details: read-out: IZ
[30] = test system: Staphylococcus aureus; experiment: Antibacterial activity against methicillin-resistant Staphylococcus aureus 29/04 isolates after 18 hrs; format: functional; procedure, shortened: as §1
[31] = test system: Staphylococcus aureus; experiment: Antibacterial activity against Staphylococcus aureus ATCC 6538P at 100 ug/disk after 24 to 48 hrs by disc-diffusion method; format: functional; details: read-out: IZ
[32] = test system: Escherichia coli; experiment: Antibacterial activity against Escherichia coli ATCC 25922 at 100 ug/disk […] by disc-diffusion method; format: functional, organism-based
[33] = test system: Staphylococcus aureus; experiment: Antibacterial activity against methicillin-resistant Staphylococcus aureus 54/05 isolates after 18 hrs; format: functional; procedure, shortened: as §1

Which results are given for `CC1=C(C)C2(C)C3C(=O)N(OCC(O)C[N+](C)(C)CC(O)CON4C(=O)C5C(C4=O)C4(C)C(C)=C(C)C5(C)C4C)C(=O)C3C1(C)C2C.[Cl-]` (stereo not drawn)?
MIC [1]: 50 µg/mL; zone of inhibition at 100 µg/disc [2]: 14 mm; zone of inhibition at 400 µg/disc [3]: 14 mm; zone of inhibition at 400 µg/disc [4]: 30 mm; MIC [5]: 50 µg/mL; zone of inhibition at 100 µg/disc [6]: 17 mm; MIC [7]: 50 µg/mL; Activity [8]: inactive; MIC [9]: 100 µg/mL; zone of inhibition at 400 µg/disc [10]: 24 mm; MIC [11]: 50 µg/mL; MIC [12]: 200 µg/mL; MIC [13]: 50 µg/mL; Activity [14]: inactive; MIC [15]: 100 µg/mL; Activity [16]: inactive; zone of inhibition at 100 µg/disc [17]: 13 mm; MIC [18]: 25 µg/mL; MIC [19]: 200 µg/mL; MIC [20]: 25 µg/mL; MIC [21]: 25 µg/mL; zone of inhibition at 100 µg/disc [22]: 25 mm; Activity [23]: inactive; MIC [24]: 50 µg/mL; MIC [25]: 50 µg/mL; MIC [26]: 50 µg/mL; MIC [27]: 50 µg/mL; zone of inhibition at 100 µg/disc [28]: 16 mm; zone of inhibition at 400 µg/disc [29]: 24 mm; MIC [30]: 200 µg/mL; zone of inhibition at 100 µg/disc [31]: 17 mm; Activity [32]: inactive; MIC [33]: 50 µg/mL
